Here are results for 16 molecules from ChEMBL document CHEMBL1156631 (J Med Chem, 2008).

SMILES strings stand for the structures. A value given as a limit tells only on which side of the number the result lay.

In general, EC50 refers to the midpoint of the concentration-response curve. As a reminder, the Emax is the maximal effect, on the per cent scale that the assay sets.

In experiment [1] the target is T1, Cannabinoid receptor 1 (Homo sapiens, UniProt P21554). In words: Agonist activity at human CB1 receptor expressed in Sf9 cells by GTP-europium binding assay. The method, boiled down: (§1)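 Membranes were from Sf9 insect cells cotransfected with CB1 or CB2 plus Gαi3 (Bmax 1.7 pmol/mL). Compound (0.01 nM–10 µM, 1% DMSO final) was added to buffer with Hepes, BSA, 10 mM MgCl2, 150 mM NaCl, 5 µM GDP, 10 nM GTP-europium, saponin and membranes (CB1 4.5 µg/well, CB2 14 µg/well). 100% efficacy was set by 3 µM reference agonist.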

Experiment [2] concerns the target T2, Cannabinoid receptor 2 (Homo sapiens, UniProt P34972). The experiment in a line: Agonist activity at human recombinant CB2 receptor expressed in Sf9 cells by GTP-europium binding assay. The method, boiled down:
as §1

Experiment [3] deals with T2, Cannabinoid receptor 2. In words: Agonist activity at human recombinant CB2 receptor expressed in Sf9 cells by GTP-europium binding assay relative to CP-55940. The method, boiled down: (§2)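 Membranes were from Sf9 insect cells cotransfected with CB1 or CB2 plus Gαi3 (Bmax 1.7 pmol/mL). Compound (0.01 nM–10 µM, 1% DMSO final) was added to buffer with Hepes, BSA, 10 mM MgCl2, 150 mM NaCl, 5 µM GDP, 10 nM GTP-europium, saponin and membranes (CB1 4.5 µg/well, CB2 14 µg/well). Incubation was 45 min at room temperature, then filtration and washing, with fluorescence read at 615 nm. 100% efficacy was set by 3 µM reference agonist.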

The target of experiment [4] is T3, Cannabinoid receptor 2 (Rattus norvegicus, UniProt Q9QZN9).
T3 sequence (Q9QZN9 whole entry): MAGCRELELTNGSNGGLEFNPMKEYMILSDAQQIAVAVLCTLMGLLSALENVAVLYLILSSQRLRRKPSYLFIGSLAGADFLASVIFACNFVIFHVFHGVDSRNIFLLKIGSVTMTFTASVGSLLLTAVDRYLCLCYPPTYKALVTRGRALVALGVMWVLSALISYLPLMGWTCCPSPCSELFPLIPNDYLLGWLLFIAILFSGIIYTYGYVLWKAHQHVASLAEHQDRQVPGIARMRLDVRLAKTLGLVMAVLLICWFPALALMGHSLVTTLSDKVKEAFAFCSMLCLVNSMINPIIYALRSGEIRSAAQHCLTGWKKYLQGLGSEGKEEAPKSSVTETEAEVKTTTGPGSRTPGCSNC
In words: Agonist activity at rat recombinant CB2 receptor expressed in CHO-K1 cells assessed as inhibition of forskolin-stimulated intracellular cAMP level. The format is functional, cell-based. The method, boiled down: (§3)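 CHO-K1 cells stably expressing human or rat CB1 or CB2 were used. Compounds were diluted from DMSO into HBSS/HEPES/BSA buffer containing 60 µM forskolin, then combined with 5000 cells/well plus Alexa647 anti-cAMP antibody, 1 h at room temperature. A biotinylated-cAMP detection mix was added for another 1 h. Emission at 665 nm gave concentration-response curves and EC50; Emax is expressed as a percentage of the reference agonist maximum.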

The target in experiment [5] is T1, Cannabinoid receptor 1. The experiment in a line: Agonist activity at human recombinant CB1 receptor expressed in CHO-K1 cells assessed as inhibition of forskolin-stimulated intracellular cAMP level. The class given is functional, cell-based. Summed up:
(§4)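 CHO-K1 cells stably expressing human or rat CB1 or CB2 were used. Compounds were diluted from DMSO into HBSS/HEPES/BSA buffer containing 60 µM forskolin, then combined with 5000 cells/well plus Alexa647 anti-cAMP antibody, 1 h at room temperature. A biotinylated-cAMP detection mix was added for another 1 h.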
A general note: Changes in cAMP serve as a functional read-out for many G protein-coupled receptors.

In experiment [6] the target is Cannabinoid receptor 1 (Rattus norvegicus, UniProt P20272). The experiment in a line: Agonist activity at rat recombinant CB1 receptor expressed in CHO-K1 cells assessed as inhibition of forskolin-stimulated intracellular cAMP level. The class given is functional, cell-based. Summed up: as §4
Experiment [7] concerns the target T2, Cannabinoid receptor 2. The experiment in a line: Agonist activity at human recombinant CB2 receptor expressed in CHO-K1 cells assessed as inhibition of forskolin-stimulated intracellular cAMP level relative to CP-55940. The format is functional, cell-based. The method, boiled down: as §3
Experiment [8] has as its target T2, Cannabinoid receptor 2. The experiment in a line: Agonist activity at human recombinant CB2 receptor expressed in CHO-K1 cells assessed as inhibition of forskolin-stimulated intracellular cAMP level. The format is functional, cell-based. The method, boiled down: as §4
Experiment [9] has as its target T4, Cannabinoid receptor 2 (Rattus norvegicus) (UniProt Q9QZN9).
T4 sequence (whole entry): T3 sequence (Q9QZN9 whole entry)
The experiment in a line: Agonist activity at rat recombinant CB2 receptor expressed in CHO-K1 cells assessed as inhibition of forskolin-stimulated intracellular cAMP level relative to CP-55940. The format is functional, cell-based. The method, boiled down: as §3

In experiment [10] the target is T1, Cannabinoid receptor 1. The experiment in a line: Agonist activity at human recombinant CB1 receptor expressed in Sf9 cells by GTP-europium binding assay relative to CP-55940. The method, boiled down:
as §2

Sequence of Cannabinoid receptor 1 (Rattus norvegicus, UniProt P20272) (P20272 whole entry): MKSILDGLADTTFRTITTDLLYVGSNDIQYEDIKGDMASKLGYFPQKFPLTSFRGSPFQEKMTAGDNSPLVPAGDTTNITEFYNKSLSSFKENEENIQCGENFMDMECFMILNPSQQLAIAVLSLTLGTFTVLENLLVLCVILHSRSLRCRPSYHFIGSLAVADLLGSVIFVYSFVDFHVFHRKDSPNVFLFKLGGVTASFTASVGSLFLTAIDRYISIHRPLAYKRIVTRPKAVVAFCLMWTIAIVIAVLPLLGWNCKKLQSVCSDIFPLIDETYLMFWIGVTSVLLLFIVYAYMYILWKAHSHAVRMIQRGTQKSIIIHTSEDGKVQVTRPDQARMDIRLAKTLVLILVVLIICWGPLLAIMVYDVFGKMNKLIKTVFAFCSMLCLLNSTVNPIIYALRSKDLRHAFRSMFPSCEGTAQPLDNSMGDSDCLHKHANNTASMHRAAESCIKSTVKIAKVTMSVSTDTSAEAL
T2 sequence (P34972 whole entry): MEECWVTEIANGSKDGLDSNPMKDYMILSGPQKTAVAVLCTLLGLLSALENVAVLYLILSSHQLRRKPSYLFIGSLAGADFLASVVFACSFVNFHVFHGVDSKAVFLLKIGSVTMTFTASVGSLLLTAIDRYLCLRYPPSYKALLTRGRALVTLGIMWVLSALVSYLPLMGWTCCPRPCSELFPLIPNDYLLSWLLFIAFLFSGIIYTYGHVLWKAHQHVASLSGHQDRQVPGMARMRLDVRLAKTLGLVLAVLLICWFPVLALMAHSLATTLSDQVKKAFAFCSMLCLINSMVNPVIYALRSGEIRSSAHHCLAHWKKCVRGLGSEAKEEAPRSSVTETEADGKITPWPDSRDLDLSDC
T1 sequence (P21554 whole entry): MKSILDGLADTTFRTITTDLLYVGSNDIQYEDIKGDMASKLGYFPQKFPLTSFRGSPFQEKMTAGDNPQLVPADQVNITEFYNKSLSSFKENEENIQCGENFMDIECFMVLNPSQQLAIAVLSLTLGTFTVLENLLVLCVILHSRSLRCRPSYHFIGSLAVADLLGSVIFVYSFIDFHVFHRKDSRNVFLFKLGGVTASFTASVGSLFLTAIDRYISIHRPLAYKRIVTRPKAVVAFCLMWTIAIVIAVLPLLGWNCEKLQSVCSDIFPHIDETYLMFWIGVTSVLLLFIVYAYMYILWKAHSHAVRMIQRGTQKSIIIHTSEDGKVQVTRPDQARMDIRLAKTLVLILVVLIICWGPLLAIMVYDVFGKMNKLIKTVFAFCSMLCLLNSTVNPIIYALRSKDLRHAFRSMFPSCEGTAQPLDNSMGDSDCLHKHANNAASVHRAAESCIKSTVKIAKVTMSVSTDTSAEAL

As to `CCn1c2ccccc2c2cc(NC(=O)CCc3cc(-c4ccccc4F)[nH]n3)ccc21`, the EC50 on Cannabinoid receptor 1 [1] and at Cannabinoid receptor 2 [2] was over 10000 nM each time.

For the molecule `CCn1c2ccccc2c2cc(NC(=O)CCn3cc(-c4ccccc4F)nn3)ccc21`, the values for the EC50 at Cannabinoid receptor 1 [1] and on Cannabinoid receptor 2 [2] were over 10000 nM and 470 nM, respectively. The Emax on Cannabinoid receptor 2 [3] amounted to 15%.

As to `CCn1c2ccccc2c2cc(NC(=O)CCc3nc(-c4ccccc4C(C)C)no3)ccc21`, the values for the EC50 on Cannabinoid receptor 1 [1] and on Cannabinoid receptor 2 [2] were over 10000 nM and 670 nM, respectively. Further, the Emax at Cannabinoid receptor 2 [3] was determined as 88%.

Regarding `CCn1c2ccccc2c2cc(NC(=O)CCc3nc(-c4ccncc4C#N)no3)ccc21`, the EC50 at Cannabinoid receptor 1 [1] is over 10000 nM; at Cannabinoid receptor 2 [4] it was 1.3 nM; at Cannabinoid receptor 1 [5], over 1000 nM; on Cannabinoid receptor 2 [2], 3.8 nM; on Cannabinoid receptor 1 [6], over 1000 nM; at Cannabinoid receptor 2 [8], over 2.6 nM. Further, the Emax at Cannabinoid receptor 2 [3] worked out at 110%; at Cannabinoid receptor 2 [7] it was 100%; in [9], 110%.

With `CCn1c2ccccc2c2cc(NC(=O)CCc3cc(-c4ccccc4F)no3)ccc21`, the EC50 on Cannabinoid receptor 1 [1] was over 10000 nM; on Cannabinoid receptor 2 [2] it was 270 nM. The Emax at Cannabinoid receptor 2 [3] was 64%.

In the case of `CC(C)c1ccc(NC(=O)CCc2nc(-c3ccc(F)cc3Cl)no2)cc1`, the EC50 on Cannabinoid receptor 1 [1] turned out to be 2000 nM; at Cannabinoid receptor 2 [2], 10 nM. Also, the Emax came out at 130% on Cannabinoid receptor 2 [3] and 23% on Cannabinoid receptor 1 [10].

Take `CCn1c2ccccc2c2cc(NC(=O)CCc3nc(-c4ccccc4)no3)ccc21`: on Cannabinoid receptor 2 [2], the EC50 was found to be 150 nM. Further, the Emax on Cannabinoid receptor 2 [3] came out at 100%.

Turning to `O=C(CCc1nc(-c2ccc(F)cc2Cl)no1)Nc1ccc(C(F)(F)F)c(Cl)c1`, the EC50 at Cannabinoid receptor 1 [1] is over 10000 nM; at Cannabinoid receptor 2 [4] it was 79 nM; at Cannabinoid receptor 1 [5], over 1000 nM; on Cannabinoid receptor 2 [2], 62 nM; at Cannabinoid receptor 1 [6], over 1000 nM; on Cannabinoid receptor 2 [8], 25 nM. Besides, the Emax was 120% at Cannabinoid receptor 2 [3], 97% at Cannabinoid receptor 2 [7] and 100% in [9].

In the case of `CCn1c2ccccc2c2cc(NC(=O)CCc3nc(-c4cccc(Cl)c4)no3)ccc21`, the EC50 on Cannabinoid receptor 1 [1] is over 10000 nM; at Cannabinoid receptor 2 [2] it was 410 nM. Further, the Emax at Cannabinoid receptor 2 [3] came to 87%.

With `CCn1c2ccccc2c2cc(NC(=O)CCc3cc(-c4ccccc4F)n(C)n3)ccc21`, the EC50 on Cannabinoid receptor 1 [1] and on Cannabinoid receptor 2 [2] was over 10000 nM throughout.

Turning to `CCn1c2ccccc2c2cc(NC(=O)CCc3nc(-c4ccccc4Cl)no3)ccc21`, the EC50 was over 10000 nM at Cannabinoid receptor 1 [1] and 6 nM at Cannabinoid receptor 2 [2]. The Emax on Cannabinoid receptor 2 [3] came to 100%.

Regarding `CCn1c2ccccc2c2cc(NC(=O)CCc3nc(-c4ccccc4F)co3)ccc21`, the EC50 was over 10000 nM on Cannabinoid receptor 1 [1] and 2000 nM at Cannabinoid receptor 2 [2]. Besides, the Emax at Cannabinoid receptor 2 [3] was determined as 46%.

In the case of `CCn1c2ccccc2c2cc(NC(=O)CCc3noc(-c4ccccc4F)n3)ccc21`, the concentration for a half-maximal effect (EC50) at Cannabinoid receptor 1 [1] is over 10000 nM; at Cannabinoid receptor 2 [2], 190 nM. Also, the Emax at Cannabinoid receptor 2 [3] worked out at 76%.

Take `O=C(CCc1nc(-c2ccc(F)cc2Cl)no1)Nc1ccc(C(F)(F)F)cc1`: the EC50 at Cannabinoid receptor 1 [1] was over 10000 nM; on Cannabinoid receptor 2 [4] it was 58 nM; at Cannabinoid receptor 1 [5], over 1000 nM; at Cannabinoid receptor 2 [2], 75 nM; on Cannabinoid receptor 1 [6], over 1000 nM; on Cannabinoid receptor 2 [8], 38 nM. Besides, the results for the Emax (on Cannabinoid receptor 2 [3]; at Cannabinoid receptor 2 [7]; in experiment [9]) were 120%, 94% and 90%, respectively.

`CCCCCCC(C)(C)c1ccc([C@@H]2C[C@H](O)CC[C@H]2CCCO)c(O)c1` [CP-55940]: the EC50 on Cannabinoid receptor 2 [4] amounted to 0.34 nM.

Turning to `CCn1c2ccccc2c2cc(NC(=O)CCn3nnc(-c4ccccc4F)n3)ccc21`, the EC50 is over 10000 nM on Cannabinoid receptor 1 [1]; 97 nM on Cannabinoid receptor 2 [4]; over 1000 nM at Cannabinoid receptor 1 [5]; 200 nM on Cannabinoid receptor 2 [2]; over 1000 nM on Cannabinoid receptor 1 [6]; 690 nM on Cannabinoid receptor 2 [8]. In addition, the Emax amounted to 93% at Cannabinoid receptor 2 [3], 88% at Cannabinoid receptor 2 [7] and 90% in [9].
